Test results as given in ChEMBL document CHEMBL1142628, “Antineoplastic agents 430. Isolation and structure of cribrostatins 3, 4, and 5 from the republic of maldives cribrochalina species” (2000).
Values after ≈ are worked out from the molar mass of the structure shown. Active and inactive are the calls of the source. No cut-off for these calls is given here.

Assays:
Neisseria gonorrhoeae [1] = assay: Antibacterial activity against Neisseria gonorrhoeae ATCC 49226 by disk diffusion method; assay type: functional
[2] = Growth inhibition of human HL60(TB) cells; assay type: functional, HL-60(TB); settings: HL-60
In short: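 NCI human tumour cell-line panel screen run by the standard NCI protocol. Each compound was tested in quadruplicate, with an upper concentration limit of 10^-5 M and five log-spaced dilutions. GI50 values were averaged and reported as negative log GI50.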

SN12C = assay: Growth inhibition of human SN12C cells; assay type: functional
In short: (§1)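 NCI human tumor cell line panel screen run to the standard NCI protocol. Each compound tested in quadruplicate with a top concentration of 10^-5 M and five log-spaced dilutions. GI50 values were averaged across replicates and reported as negative log GI50.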

MDA-MB-435 = assay: Growth inhibition of human MDA-MB-435 cells; assay type: functional
In short: (§2)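 NCI 60-cell-line screen run by the standard NCI protocol. Each test agent ran in quadruplicate, with a top concentration of 10^-5 M and five log-spaced dilutions. GI50 values were averaged and reported as negative log GI50.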

SNB-75 = assay: Growth inhibition of human SNB75 cells; assay type: functional; in short: as §1
U-251 = assay: Growth inhibition of human U251 cells; assay type: functional; in short: as §1
SF-268 = assay: Growth inhibition of human SF268 cells; assay type: functional; in short: as §1
T47D = assay: Growth inhibition of human T47D cells; assay type: functional; in short: as §1
Micrococcus luteus = assay: Antibacterial activity against Micrococcus luteus Presque Isle 456 at 100 ug/disk by disk diffusion method; assay type: functional, organism-based
COLO 205 = assay: Growth inhibition of human COLO205 cells; assay type: functional; in short: as §2
Neisseria gonorrhoeae [3] = assay: Antibacterial activity against penicillin-resistant Neisseria gonorrhoeae isolate by disk diffusion method; assay type: functional
RXF 393 = assay: Growth inhibition of human RXF393 cells; assay type: functional; in short: as §1
Malme-3M = assay: Growth inhibition of human MALME-3M cells; assay type: functional; in short: as §2
Candida albicans = assay: Antifungal activity against Candida albicans ATCC 90028 at 100 ug/disk by disk diffusion method; assay type: functional, organism-based
A549 = assay: Growth inhibition of human A549/ATCC cells; assay type: functional; in short: as §2
OVCAR-3 = assay: Growth inhibition of human OVCAR-3 cells; assay type: functional; in short: as §2
Cryptococcus neoformans = assay: Antifungal activity against Cryptococcus neoformans ATCC 90112 at 100 ug/disk by disk diffusion method; assay type: functional, organism-based
MOLT-4 = assay: Growth inhibition of human MOLT4 cells; assay type: functional; in short: as §2
SK-MEL-5 = assay: Growth inhibition of human SK-MEL-5 cells; assay type: functional; in short: as §1
Enterobacter cloacae = assay: Antibacterial activity against Enterobacter cloacae ATCC 13047 at 100 ug/disk by disk diffusion method; assay type: functional, organism-based
Escherichia coli = assay: Antibacterial activity against Escherichia coli ATCC 25922 at 100 ug/disk by disk diffusion method; assay type: functional, organism-based
BXPC-3 = assay: Growth inhibition of human BXPC3 cells; assay type: functional
NCI-H460 [4] = assay: (§3) Growth inhibition of human NCI-H460 cells; assay type: functional; in short: as §2
NCI-H522 = assay: Growth inhibition of human NCI-H522 cells; assay type: functional; in short: as §2
786-0 = assay: Growth inhibition of human 786-0 cells; assay type: functional; in short: as §2
OVCAR-8 = assay: Growth inhibition of human OVCAR8 cells; assay type: functional; in short: as §2
KM-20L2 = assay: Growth inhibition of human KM20L2 cells; assay type: functional
Staphylococcus aureus = assay: Antibacterial activity against Staphylococcus aureus ATCC 29213 at 100 ug/disk by disk diffusion method; assay type: functional, organism-based
K562 = assay: Growth inhibition of human K562 cells; assay type: functional; in short: as §2
MCF7 [5] = assay: Growth inhibition of human MCF7 cells; assay type: functional; in short: as §2
CCRF-CEM = assay: Growth inhibition of human CCRF-CEM cells; assay type: functional; in short: as §2
OVCAR-4 = assay: Growth inhibition of human OVCAR4 cells; assay type: functional; in short: as §2
MCF7 [6] = assay: Growth inhibition of human adriamycin-resistant MCF7 cells; assay type: functional; in short: as §1
NCI-H460 [7] = assay: as §3; assay type: functional; in short: as §2; remark: listed apart in the source
LOX IMVI = assay: Growth inhibition of human LOX IMVI cells; assay type: functional; in short: as §2
SW-620 = assay: Growth inhibition of human SW620 cells; assay type: functional; in short: as §1
[8] = test system: Stenotrophomonas maltophilia; assay: Antibacterial activity against Stenotrophomonas maltophilia ATCC 13637 at 100 ug/disk by disk diffusion method; assay type: functional, organism-based
Bacillus subtilis = assay: Antibacterial activity against Bacillus subtilis Presque Isle 620 at 100 ug/disk by disk diffusion method; assay type: functional, organism-based
Enterococcus faecalis = assay: Antibacterial activity against Enterococcus faecalis ATCC 29212 at 100 ug/disk by disk diffusion method; assay type: functional, organism-based
Hs-578T = assay: Growth inhibition of human HS578T cells; assay type: functional; in short: as §2
SR = assay: Growth inhibition of human SR cells; assay type: functional; in short: as §1
HOP-62 = assay: Growth inhibition of human HOP62 cells; assay type: functional; in short: as §2
RPMI-8226 = assay: Growth inhibition of human RPMI8226 cells; assay type: functional; in short: as §2
PC-3 = assay: Growth inhibition of human PC3 cells; assay type: functional; in short: as §2
UACC-62 = assay: Growth inhibition of human UACC62 cells; assay type: functional; in short: as §1
HOP-92 = assay: Growth inhibition of human HOP92 cells; assay type: functional; in short: as §2
DU-145 = assay: Growth inhibition of human DU145 cells; assay type: functional; in short: as §2
SF-295 [9] = assay: (§4) Growth inhibition of human SF295 cells; assay type: functional; in short: as §1
MDA-N = assay: Growth inhibition of human MDA-N cells; assay type: functional; in short: as §2
P388 = assay: Growth inhibition of mouse P388 cells; assay type: functional
KM12 = assay: Growth inhibition of human KM12 cells; assay type: functional; in short: as §2
MDA-MB-231 = assay: Growth inhibition of human MDA-MB-231/ATCC cells; assay type: functional; in short: as §2
NCI-H226 = assay: Growth inhibition of human NCI-H226 cells; assay type: functional; in short: as §2
ACHN = assay: Growth inhibition of human ACHN cells; assay type: functional; in short: as §2
Streptococcus pneumoniae = assay: Antibacterial activity against Streptococcus pneumoniae ATCC 6303 at 100 ug/disk by disk diffusion method; assay type: functional, organism-based
SF-295 [10] = assay: as §4; assay type: functional; in short: as §1; remark: listed apart in the source
SF-539 = assay: Growth inhibition of human SF539 cells; assay type: functional; in short: as §1

## C/C=C(/C)C(=O)OCc1nccc2c1C(=O)C(N)=C(C)C2=O [CRIBROSTATIN 3]
Neisseria gonorrhoeae [1]
  MIC: 0.0975 µg/disc
[2]
  GI50: 3.09 µM
SN12C
  GI50: 6.17 µM
MDA-MB-435
  GI50: 1.82 µM
SNB-75
  GI50: 4.79 µM
U-251
  GI50: 3.24 µM
SF-268
  GI50: 6.31 µM
T47D
  GI50: 6.46 µM
Micrococcus luteus
  Activity: inactive
COLO 205
  GI50: 5.89 µM
Neisseria gonorrhoeae [3]
  MIC: 0.39 µg/disc
RXF 393
  GI50: 4.9 µM
Malme-3M
  GI50: 0.617 µM
Candida albicans
  Activity: inactive
A549
  GI50: 3.47 µM
OVCAR-3
  GI50: 0.77 µg/mL (≈ 2.56 µM)
Cryptococcus neoformans
  Activity: inactive
MOLT-4
  GI50: 4.9 µM
SK-MEL-5
  GI50: 1.1 µM
Enterobacter cloacae
  Activity: inactive
Escherichia coli
  Activity: inactive
BXPC-3
  GI50: > 1 µg/mL
NCI-H460 [4]
  GI50: 3.02 µM
NCI-H522
  GI50: 3.89 µM
786-0
  GI50: 5.89 µM
OVCAR-8
  GI50: 8.71 µM
KM-20L2
  GI50: > 1 µg/mL
Staphylococcus aureus
  Activity: inactive
K562
  GI50: 7.41 µM
MCF7 [5]
  GI50: 4.68 µM
CCRF-CEM
  GI50: 4.27 µM
OVCAR-4
  GI50: 5.25 µM
MCF7 [6]
  GI50: 4.57 µM
NCI-H460 [7]
  GI50: > 1 µg/mL
LOX IMVI
  GI50: 4.07 µM
SW-620
  GI50: 3.63 µM
[8]
  Activity: inactive
Bacillus subtilis
  Activity: inactive
Enterococcus faecalis
  Activity: inactive
Hs-578T
  GI50: 6.31 µM
SR
  GI50: 3.39 µM
HOP-62
  GI50: 5.37 µM
RPMI-8226
  GI50: 8.51 µM
PC-3
  GI50: 2 µM
UACC-62
  GI50: 2.51 µM
HOP-92
  GI50: 9.55 µM
DU-145
  GI50: > 1 µg/mL
SF-295 [9]
  GI50: > 1 µg/mL
MDA-N
  GI50: 1.91 µM
P388
  GI50: 2.49 µg/mL (≈ 8.29 µM)
P388; read-out: ED50 (the source's name)
  EC50: 2.5 µg/mL (≈ 8.32 µM)
KM12
  GI50: 4.9 µM
MDA-MB-231
  GI50: 8.71 µM
NCI-H226
  GI50: 7.08 µM
ACHN
  GI50: 9.55 µM
Streptococcus pneumoniae
  Activity: inactive
SF-295 [10]
  GI50: 3.63 µM
SF-539
  GI50: 4.79 µM
